Data reported in article PMC11720871 (Results in chemistry, 2024).
Where two headings read alike, the source gives them in different places.

How the values were obtained:
[1] = test system: MDA-MB-231 VIM RFP cells; test: CCK-8 viability assay, cancer cells; assay type: cell-based, human; conditions: read-out: IC50 Cancer MDA-MB-231 VIM RFP
Procedure, shortened: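 MDA-MB-231 VIM RFP cells were grown in EMEM with 10% FBS, 0.01 mg ml−1 insulin, 10 μg ml−1 blasticidin S and 1% pen/strep at 37 °C, 5% CO2. Cells were seeded at 1.5 × 10^4 cells/well and exposed to 0–100 μM test compound, alone or with a fixed 50 μM BBC, for 24, 48 or 72 h. WST-8 (CCK-8) absorbance was read at 450 nm, and IC50 was taken from concentration–viability curves.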

[2] = test system: MCF-10A cells; test: CCK-8 viability assay, non-cancer cells; assay type: cell-based, human; conditions: read-out: IC50 Non-cancer MCF-10A
[3] = test system: MDA-MB-231 VIM RFP cells; test: Cell cycle analysis by flow cytometry; assay type: cell-based, human; conditions: complex 20 μM and/or BBC 50 μM, 24 h
Procedure, shortened: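 Cells were plated at 1 × 10^6 cells/mL in 6-well plates and treated 24 h with 20 μM complex and/or 50 μM BBC. They were washed in PBS, fixed in ice-cold 70% EtOH at 4 °C for 2 h, washed again and stained with DAPI. Flow cytometry read at 450/50 nm, and G1, S and G2 fractions were gated. Triplicate; mean + std. err.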

[4] = test system: Caspase 3/7 in MDA-MB-231 VIM RFP cells; test: Caspase-Glo 3/7 luminescence assay; assay type: cell-based, human; conditions: complex 20 μM and/or BBC 50 μM, 24 h
Procedure, shortened: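 Cells were seeded at 1.5 × 10^4 cells/well and treated for 24 h with 20 μM complex and/or 50 μM BBC. Caspase-Glo 3/7 reagent was added and luminescence read. Mean ± SE, n = 3.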

[5] = test system: p-MLKL in MDA-MB-231 VIM RFP cells; test: Western blot analysis of p-MLKL; assay type: cell-based, human; conditions: complex 20 μM and/or BBC 50 μM, 24 h; relative to GAPDH
Procedure, shortened: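 Cells were plated at 1 × 10^6 cells/mL in 6-well plates and treated 24 h with 20 μM complex and/or 50 μM BBC. RIPA lysates were BCA-normalised, and equal protein was run on 10% SDS-PAGE (100 V, 2 h) and transferred to nitrocellulose (60 V, 90 min). After TBS blocking for 30 min, p-MLKL and GAPDH primaries were applied overnight at 4 °C, then Alexa Fluor Plus 488 secondary for 1 h at RT. Band densitometry was expressed relative to GAPDH.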

[6] = test system: breast cancer MCF-7 cells; conditions: single agent; cited from earlier work
[7] = test system: human cervical cancer HeLa cells; conditions: cited from earlier work
[8] = test system: BT549 cells; conditions: 48 h of treatment; cited from earlier work
[9] = test system: MDA-MB-231 cells; conditions: 48 h of treatment; cited from earlier work
[10] = test system: non-cancer human prostate epithelial cells; conditions: berberine 10–100 μM; cited from earlier work
[11] = test system: pregnant rats; conditions: high dose (500–600 times more than human dosage); cited from earlier work
[12] = test system: prostate cancer PC3 cells; conditions: cited from earlier work

With `COc1ccc2cc3[n+](cc2c1OC)CCc1cc2c(cc1-3)OCO2` [Berberine chloride (BBC), berberine chloride] as the molecule, how does the IC50 ([1]; Homo sapiens, MDA-MB-231, 24 h) read?
Its IC50 is 48.3 ± 2.4 µM.

What about the IC50 ([1]; Homo sapiens, MDA-MB-231, 48 h) of the same molecule?
The IC50 was 31.8 ± 2.6 µM.

And the IC50 ([1]; Homo sapiens, MDA-MB-231, 72 h)?
Its IC50 is 25.6 ± 1.9 µM.

And the IC50 ([2]; Homo sapiens, MCF-10A, 24 h)?
The IC50 was > 100 µM.

What about the IC50 ([2]; Homo sapiens, MCF-10A, 48 h) of the same molecule?
The IC50 was > 100 µM.

And the IC50 ([2]; Homo sapiens, MCF-10A, 72 h)?
Its IC50 is 92.3 ± 1.4 µM.

What about the “Fraction of cells in G2 phase” value [3] of the same molecule?
Its value is 33.8%.

What about the “Caspase 3/7 activity (luminescence)” value [4] of the same molecule?
The value was “activation in caspase 3/7”.

And the “p-MLKL level, western blot” value [5]?
The value was “low level of p-MLKL”.

Which IC50 ([1]; 24 h incubation, CCK-8) does the source give for `N.N.[Cl][Pt][Cl]` [Cisplatin] here?
Its IC50 is 28.1 ± 2.4 µM.

And the IC50 ([1]; 48 h incubation, CCK-8)?
Its IC50 is 24.7 ± 2.6 µM.

And the IC50 ([1]; 72 h incubation, CCK-8)?
Its IC50 is 22.2 ± 1.8 µM.

And the IC50 ([2]; 24 h incubation, CCK-8)?
The IC50 was 41.2 ± 1.9 µM.

What about the IC50 ([2]; 48 h incubation, CCK-8) of the same molecule?
Its IC50 is 34.2 ± 2.7 µM.

And the IC50 [6]?
The IC50 was 49.5 ± 1.62 µM.

With `COc1ccc2cc3[n+](cc2c1OC)CCc1cc2c(cc1-3)OCO2` [berberine] as the molecule, how does the IC50 [6] read?
The IC50 was 52.2 ± 1.59 µM.

And the “Enhancement of toxicity of berberine when combined with cisplatin” value ([7]; berberine 50 μg/mL combined with 5 μM of cisplatin)?
The value was “around 54%”.

What about the Cytotoxic effect ([7]; dose of 50 μg/mL) of the same molecule?
Its Cytotoxic effect is “significant cytotoxic effect”.

What about the IC50 [8] of the same molecule?
The IC50 was 16.575 ± 1.219 µg/mL.

What about the IC50 [9] of the same molecule?
Its IC50 is 18.525 ± 6.139 µg/mL.

And the Cytotoxic effect [10]?
The Cytotoxic effect was “did not show a significant cytotoxic effect”.

What about the Reproductive toxicity [11] of the same molecule?
The Reproductive toxicity was “no significant reproductive toxicity”.

And the Cell cycle arrest ([12]; 10 μM)?
The Cell cycle arrest was “induced G0/G1 cell cycle arrest”.

And the Cell cycle arrest ([12]; 50 μM)?
Its Cell cycle arrest is “inhibited the cell cycle at G2/M phase”.
